Results published in ChEMBL document CHEMBL4196130, “3-(2-Carboxyethyl)indole-2-carboxylic Acid Derivatives: Structural Requirements and Properties of Potent Agonists of the Orphan G Protein-Coupled Receptor GPR17” (J Med Chem, 2018).
Active and inactive are the calls of the source. The calls are words filed in the database; no cut-off is given here.

Experiments:
[1] = target: T1, Uracil nucleotide/cysteinyl leukotriene receptor (Homo sapiens, UniProt Q13304); assay: Agonist activity at human GPR17 expressed in human 1321N1 cells assessed as induction of calcium mobilization after 1 hr by Oregon Green BAPTA-1/AM dye-based fluorescence assay; assay type: functional, cell-based
Method in brief: (§1)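 Stably transfected 1321N1 astrocytoma cells were trypsin/EDTA-harvested, held 45 min at 37°C, then loaded 1 h at 25°C in KRH buffer pH 7.4 with 3 µM Oregon Green BAPTA-1/AM and 1% Pluronic F127, washed, and plated at ~16,000 cells/well. Fluorescence was read at 520 nm for 30 s after compound injection. Efficacy was expressed relative to the maximum given by 10 µM MDL 29,951. EC50 came from concentration-response curves, run for compounds exceeding 50% stimulation at 10 µM. At least three independent experiments, each in duplicate.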

[2] = target: T1, Uracil nucleotide/cysteinyl leukotriene receptor; assay: Agonist activity at human GPR17 expressed in human 1321N1 cells assessed as induction of calcium mobilization after 1 hr by Oregon Green BAPTA-1/AM dye-based fluorescence assay relative to MDL 29,951; assay type: functional, cell-based; method in brief: as §1
[3] = target: T1, Uracil nucleotide/cysteinyl leukotriene receptor; assay: Agonist activity at human GPR17 expressed in human 1321N1 cells assessed as induction of calcium mobilization at >30 uM after 1 hr by Oregon Green BAPTA-1/AM dye-based fluorescence assay relative to control; assay type: functional, cell-based
[4] = target: T1, Uracil nucleotide/cysteinyl leukotriene receptor; assay: Antagonist activity at human GPR17 expressed in human 1321N1 cells assessed as inhibition of MDL 29,951-induced calcium mobilization after 1 hr by Oregon Green BAPTA-1/AM dye-based fluorescence assay; assay type: functional, cell-based
Method in brief: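 Oregon Green BAPTA-1/AM calcium assay in hGPR17-1321N1 cells (1 h dye loading at 25°C in KRH buffer pH 7.4). Full inhibition curves were run for potent antagonists. Fluorescence was read at 520 nm.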

[5] = target: T1, Uracil nucleotide/cysteinyl leukotriene receptor; assay: Antagonist activity at human GPR17 expressed in human 1321N1 cells assessed as inhibition of MDL 29,951-induced calcium mobilization at 30 uM after 1 hr by Oregon Green BAPTA-1/AM dye-based fluorescence assay relative to control
[6] = target: T1, Uracil nucleotide/cysteinyl leukotriene receptor; assay: Agonist activity at human GPR17 expressed in human 1321N1 cells assessed as induction of calcium mobilization at >100 uM after 1 hr by Oregon Green BAPTA-1/AM dye-based fluorescence assay relative to control; assay type: functional, cell-based
[7] = target: T1, Uracil nucleotide/cysteinyl leukotriene receptor; assay: Agonist activity at human GPR17 expressed in human 1321N1 cells assessed as induction of calcium mobilization at >10 uM after 1 hr by Oregon Green BAPTA-1/AM dye-based fluorescence assay relative to control; assay type: functional, cell-based
[8] = target: P2Y purinoceptor 6 (Homo sapiens) (UniProt Q15077); assay: Agonist activity at human P2Y6 receptor transfected in human 1321N1 cells assessed as induction of calcium mobilization after 30 mins in presence of UDP by fluo-4 dye based assay; assay type: functional, cell-based
Method in brief: (§2)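 Calcium mobilization was measured in 1321N1 astrocytoma cells stably transfected with human P2Y1, P2Y2, P2Y4 or P2Y6 receptors, read on a Flexstation III microplate reader.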

[9] = target: T2, P2Y purinoceptor 14 (Homo sapiens) (UniProt Q15391); assay: Agonist activity at human P2Y14 receptor transfected in CHO cells assessed as induction of beta-arrestin translocation; assay type: functional, cell-based
T2 sequence (whole entry): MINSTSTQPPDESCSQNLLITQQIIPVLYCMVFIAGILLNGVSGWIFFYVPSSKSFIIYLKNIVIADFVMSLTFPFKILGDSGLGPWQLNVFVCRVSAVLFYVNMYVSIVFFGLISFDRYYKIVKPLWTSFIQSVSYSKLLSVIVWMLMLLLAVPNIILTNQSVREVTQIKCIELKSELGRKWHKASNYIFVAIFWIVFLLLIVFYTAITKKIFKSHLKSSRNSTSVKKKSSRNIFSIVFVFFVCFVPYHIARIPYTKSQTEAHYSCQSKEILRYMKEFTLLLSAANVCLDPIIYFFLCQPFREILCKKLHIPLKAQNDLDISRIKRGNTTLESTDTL
Method in brief: (§3)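 β-Arrestin translocation assays were run in CHO cells stably transfected with human P2Y12 or P2Y14 receptors.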

P2Y purinoceptor 2 = P2Y purinoceptor 2 (Homo sapiens, UniProt P41231); assay: Agonist activity at human P2Y2 receptor transfected in human 1321N1 cells assessed as induction of calcium mobilization after 30 mins in presence of UTP by fluo-4 dye based assay; assay type: functional, cell-based; method in brief: as §2
[10] = target: P2Y purinoceptor 1 (Homo sapiens) (UniProt P47900); assay: Agonist activity at human P2Y1 receptor transfected in human 1321N1 cells assessed as induction of calcium mobilization after 30 mins in presence of ADP by fluo-4 dye based assay; assay type: functional, cell-based; method in brief: as §2
[11] = target: P2Y purinoceptor 12 (Homo sapiens) (UniProt Q9H244); assay: Agonist activity at human P2Y12 receptor transfected in CHO cells assessed as induction of beta-arrestin translocation; assay type: functional, cell-based; method in brief: as §3
[12] = target: P2Y purinoceptor 4 (Homo sapiens) (UniProt P51582); assay: Agonist activity at human P2Y4 receptor transfected in human 1321N1 cells assessed as induction of calcium mobilization after 30 mins in presence of UTP by fluo-4 dye based assay; assay type: functional, cell-based; method in brief: as §2
[13] = target: Uracil nucleotide/cysteinyl leukotriene receptor (Mus musculus, UniProt Q6NS65); assay: Agonist activity at mouse GPR17 expressed in HEK293 cells assessed as induction of intracellular calcium mobilization by calcium 5-dye based assay; assay type: functional, cell-based
Method in brief: (§4)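 HEK293 cells expressing rat or mouse GPR17 were seeded at 60,000 cells/well on poly-D-lysine plates and loaded 40 min with Calcium 5 indicator dye. Calcium signals were read on a plate reader. EC50 was obtained by nonlinear regression of concentration-response data. Means ± SEM from 3 independent experiments.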

[14] = Selectivity ratio of EC50 for rat GPR17 expressed in HEK293 cells to EC50 for human GPR17 expressed in human 1321N1 cells; assay type: cell-based
[15] = target: T1, Uracil nucleotide/cysteinyl leukotriene receptor; assay: Displacement of [3H]PSB-12150 from human GPR17 expressed in CHO cell membranes after 60 mins by liquid scintillation counting
Method in brief: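 Membranes from CHO cells stably expressing human GPR17 were incubated 60 min at 25°C with 25 nM [3H]PSB-12150 (17 Ci/mmol), 10 mM MgCl2 and increasing test compound concentrations. Bound radioligand was separated by GF/B filtration and counted by liquid scintillation. Nonspecific binding was defined with 100 µM unlabeled PSB-12150. Ki came from the Cheng-Prusoff equation with KD 1190 nM. Three independent experiments in duplicate.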

[16] = Selectivity ratio of EC50 for mouse GPR17 expressed in HEK293 cells to EC50 for human GPR17 expressed in human 1321N1 cells; assay type: cell-based
[17] = target: Uracil nucleotide/cysteinyl leukotriene receptor (Rattus norvegicus, UniProt Q09QM4); assay: Agonist activity at rat GPR17 expressed in HEK293 cells assessed as induction of intracellular calcium mobilization by calcium 5-dye based assay; assay type: functional, cell-based; method in brief: as §4
Uracil nucleotide/cysteinyl leukotriene receptor (Rattus norvegicus, UniProt Q09QM4), sequence (Q09QM4 whole entry): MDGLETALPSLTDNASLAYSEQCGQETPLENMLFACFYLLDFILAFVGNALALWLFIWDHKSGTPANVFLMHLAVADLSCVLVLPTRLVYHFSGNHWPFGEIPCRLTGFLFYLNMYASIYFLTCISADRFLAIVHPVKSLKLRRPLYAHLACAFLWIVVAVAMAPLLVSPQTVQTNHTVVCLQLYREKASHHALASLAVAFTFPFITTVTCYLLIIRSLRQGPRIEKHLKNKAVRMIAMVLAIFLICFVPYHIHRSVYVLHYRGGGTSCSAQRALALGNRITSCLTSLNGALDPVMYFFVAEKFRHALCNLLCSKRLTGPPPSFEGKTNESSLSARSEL

P2Y purinoceptor 4 (Homo sapiens), sequence (P51582 whole entry): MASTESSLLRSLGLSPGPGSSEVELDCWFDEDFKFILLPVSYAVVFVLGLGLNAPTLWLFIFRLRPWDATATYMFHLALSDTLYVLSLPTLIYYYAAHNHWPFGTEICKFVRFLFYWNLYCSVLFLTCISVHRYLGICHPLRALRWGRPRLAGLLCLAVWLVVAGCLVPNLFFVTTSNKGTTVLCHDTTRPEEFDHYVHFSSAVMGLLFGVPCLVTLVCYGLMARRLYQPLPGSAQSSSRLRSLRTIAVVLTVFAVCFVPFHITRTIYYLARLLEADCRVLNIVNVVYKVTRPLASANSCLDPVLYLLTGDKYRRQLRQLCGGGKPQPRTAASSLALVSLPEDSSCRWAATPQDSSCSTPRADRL
T1 sequence (Q13304 whole entry): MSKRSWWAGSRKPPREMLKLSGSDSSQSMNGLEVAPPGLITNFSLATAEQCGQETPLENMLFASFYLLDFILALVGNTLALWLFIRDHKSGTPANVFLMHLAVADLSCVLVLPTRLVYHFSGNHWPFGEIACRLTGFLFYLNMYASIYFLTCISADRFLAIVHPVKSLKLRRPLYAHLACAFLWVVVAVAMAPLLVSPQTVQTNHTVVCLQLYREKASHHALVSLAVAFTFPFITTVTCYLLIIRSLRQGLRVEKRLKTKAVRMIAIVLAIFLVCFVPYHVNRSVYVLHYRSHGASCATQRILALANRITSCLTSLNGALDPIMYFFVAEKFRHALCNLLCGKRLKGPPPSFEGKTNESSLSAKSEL
P2Y purinoceptor 6 (Homo sapiens), sequence (Q15077 whole entry): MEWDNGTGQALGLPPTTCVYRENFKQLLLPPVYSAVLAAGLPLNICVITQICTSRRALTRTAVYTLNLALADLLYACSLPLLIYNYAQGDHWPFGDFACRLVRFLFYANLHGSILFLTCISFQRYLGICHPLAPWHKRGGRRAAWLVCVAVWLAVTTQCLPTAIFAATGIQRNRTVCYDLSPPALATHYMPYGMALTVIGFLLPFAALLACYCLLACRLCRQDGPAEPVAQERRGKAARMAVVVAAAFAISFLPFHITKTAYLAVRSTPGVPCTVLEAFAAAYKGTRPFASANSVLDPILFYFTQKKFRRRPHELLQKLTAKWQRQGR
P2Y purinoceptor 2, sequence (P41231 whole entry): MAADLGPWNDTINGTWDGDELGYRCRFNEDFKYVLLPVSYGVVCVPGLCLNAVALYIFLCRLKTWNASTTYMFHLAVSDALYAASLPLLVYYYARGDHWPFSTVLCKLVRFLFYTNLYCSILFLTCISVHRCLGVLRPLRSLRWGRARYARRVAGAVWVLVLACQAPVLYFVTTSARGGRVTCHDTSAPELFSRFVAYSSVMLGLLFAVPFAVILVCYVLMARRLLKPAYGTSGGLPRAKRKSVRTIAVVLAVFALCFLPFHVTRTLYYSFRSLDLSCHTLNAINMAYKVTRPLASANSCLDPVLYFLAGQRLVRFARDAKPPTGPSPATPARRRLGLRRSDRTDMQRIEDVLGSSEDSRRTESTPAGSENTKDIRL
P2Y purinoceptor 1 (Homo sapiens), sequence (P47900 whole entry): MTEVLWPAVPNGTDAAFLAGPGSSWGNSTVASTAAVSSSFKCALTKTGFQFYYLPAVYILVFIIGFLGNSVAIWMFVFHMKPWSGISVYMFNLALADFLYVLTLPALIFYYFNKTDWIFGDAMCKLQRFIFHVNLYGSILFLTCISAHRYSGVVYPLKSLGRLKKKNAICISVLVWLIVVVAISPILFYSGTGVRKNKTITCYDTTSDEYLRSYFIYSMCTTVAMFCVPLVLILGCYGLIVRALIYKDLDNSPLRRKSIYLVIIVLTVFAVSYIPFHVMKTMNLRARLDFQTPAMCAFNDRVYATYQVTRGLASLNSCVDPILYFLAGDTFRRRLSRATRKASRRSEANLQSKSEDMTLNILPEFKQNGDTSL
P2Y purinoceptor 12 (Homo sapiens), sequence (Q9H244 whole entry): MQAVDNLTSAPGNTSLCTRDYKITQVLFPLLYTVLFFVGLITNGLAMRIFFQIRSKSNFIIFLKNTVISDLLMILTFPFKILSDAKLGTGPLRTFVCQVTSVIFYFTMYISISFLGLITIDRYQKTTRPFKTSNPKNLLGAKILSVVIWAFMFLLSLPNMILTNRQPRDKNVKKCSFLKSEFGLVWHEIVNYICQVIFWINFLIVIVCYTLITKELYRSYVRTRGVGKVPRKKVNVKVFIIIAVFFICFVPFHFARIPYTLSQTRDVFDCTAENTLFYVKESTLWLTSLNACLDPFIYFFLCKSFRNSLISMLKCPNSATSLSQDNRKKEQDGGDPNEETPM
Uracil nucleotide/cysteinyl leukotriene receptor (Mus musculus, UniProt Q6NS65), sequence (Q6NS65 whole entry): as the sequence (Q09QM4 whole entry) above, with D2N, T6A, A15S, S270A counted along it

Structure (SMILES)	EC50 [1]	Emax [2]	Activity [3]	also measured
CCCCCCCCOc1cc(Cl)c2c(CCC(=O)O)c(C(=O)O)[nH]c2c1	0.117 µM	77%		
O=C(O)CCc1c(C(=O)O)n(CCC(=O)O)c2cc(Cl)cc(Cl)c12	5.44 µM			
O=C(O)Cc1c[nH]c2ccc(O)cc12			1%	IC50 [4]: > 30 µM; inhibition [5]: 7%
O=C(O)CCc1c(C(=O)O)[nH]c2c(F)c(-c3cccs3)ccc12	> 100 µM			Activity [6]: 21%
O=C(O)CCc1c(C(=O)O)[nH]c2cc(Cl)ccc12		84%		
O=C(O)CCc1c(C(=O)O)[nH]c2cc(F)cc(I)c12	1.47 µM	92%		
O=C(O)CCc1c(C(=O)O)[nH]c2cc(-c3ccccc3)cc(-c3ccccc3)c12	4.09 µM	84%		
O=C(O)CCCc1c(C(=O)O)[nH]c2cc(Cl)cc(Cl)c12	> 30 µM		1%	
O=C(O)CCc1c(C(=O)O)[nH]c2c(Cl)ccc(Cl)c12	> 30 µM		1%	
CCCCCCCCOc1cc(Cl)cc2[nH]c(C(=O)O)c(CCC(=O)O)c12	> 10 µM			Activity [7]: 25%
CN(C)CCc1c[nH]c2ccc(Cn3cncn3)cc12 [RIZATRIPTAN]			0%	IC50 [4]: > 30 µM; inhibition [5]: 27%
O=C(O)CCc1c(C(=O)O)[nH]c2c(F)c(-c3ccco3)ccc12	14.4 µM	57%		
O=C(O)CCc1c(C(=O)O)[nH]c2cc(F)cc(Br)c12	0.624 µM	100%		
O=C(O)CCc1c(C(=O)O)[nH]c2ccccc12	> 30 µM		8%	
O=C(O)CCc1c(C(=O)O)[nH]c2cc(F)ccc12	≥ 10 µM			
O=C(O)CCc1c[nH]c2cc(Cl)cc(Cl)c12	1.68 µM	41%		
COc1ccc2c(CCC(=O)O)c(C(=O)O)[nH]c2c1	> 100 µM			Activity [6]: 35%; IC50 [4]: 8.4 µM
O=C(O)CCc1c(C(=O)O)[nH]c2c(Cl)cc(Cl)c(Cl)c12	> 30 µM		16%	
O=C(O)CCc1c(C(=O)O)[nH]c2cc(Br)cc(F)c12	0.0279 µM	102%		Activity [8]: inactive; Activity [9]: inactive; Activity (P2Y purinoceptor 2): inactive; Activity [10]: inactive; Activity [11]: inactive; Activity [12]: inactive
O=C(O)CCc1c(C(=O)O)[nH]c2cc(-c3cccs3)ccc12	9.55 µM	87%		
COc1ccc2c(c1)c(CC(=O)O)c(C)n2C(=O)c1ccc(Cl)cc1 [INDOMETHACIN]			0%	IC50 [4]: 28.8 µM
O=C(O)/C=C/c1c(C(=O)O)[nH]c2cc(Cl)cc(Cl)c12	> 30 µM		22%	
O=C(O)CCc1c(C(=O)O)[nH]c2ccc(F)cc12	> 30 µM		9%	
O=C(O)CCc1c(C(=O)O)[nH]c2c(F)c(Cl)ccc12	7.9 µM	87%		
O=C(O)CCc1c(C(=O)O)[nH]c2cc(-c3ccco3)ccc12	4.13 µM	74%		

Structure (SMILES)	EC50 [1]	Emax [2]	Activity [3]	also measured
CCCCCOc1cc(Cl)cc2[nH]c(C(=O)O)c(CCC(=O)O)c12	≥ 10 µM			
COc1cccc2[nH]c(C(=O)O)c(CCC(=O)O)c12	> 100 µM			Activity [6]: 4%
CCCCCOc1cc(Cl)c2c(CCC(=O)O)c(C(=O)O)[nH]c2c1	0.103 µM	98%		
O=C(O)CCc1c(C(=O)O)[nH]c2c(F)c(-c3ccc(F)cc3)ccc12	> 100 µM			
O=C(O)CCc1c(C(=O)O)[nH]c2c(F)c(Br)ccc12	4.83 µM	98%		
O=C(O)CCc1c(C(=O)O)[nH]c2cc(Oc3ccccc3)ccc12	0.27 µM	100%		
O=C(O)CCc1c(C(=O)O)[nH]c2cc(Cc3ccccc3)ccc12	4.98 µM	80%		
O=C(O)CCc1c(C(=O)O)[nH]c2c1ccc1ccccc12	> 30 µM		0%	
CC(C)c1ccc2[nH]c(C(=O)O)c(CCC(=O)O)c2c1	> 30 µM		6%	
O=C(O)CCc1c(C(=O)O)[nH]c2c(F)c(-c3ccccc3)ccc12	3.01 µM	65%		
O=C(O)CCc1c(C(=O)O)[nH]c2cc(-c3ccc(F)cc3)ccc12	4.02 µM	48%		
Cc1cc(C)c2c(CCC(=O)O)c(C(=O)O)[nH]c2c1	15.1 µM	76%		
COc1ccc2[nH]c(C(=O)O)c(CCC(=O)O)c2c1	> 30 µM		5%	
O=C(O)CCc1c(C(=O)O)[nH]c2cc(Cl)cc(-c3ccc(F)cc3)c12	3.68 µM	101%		
O=C(O)CCc1c(C(=O)O)[nH]c2cc(-c3ccccc3)ccc12		83%		
O=C(O)CCc1c(C(=O)O)[nH]c2c(Cl)c(Cl)ccc12	> 100 µM			Activity [6]: 5%
O=C(O)CCc1c(C(=O)O)[nH]c2cc(I)cc(F)c12	0.0321 µM	122%		Activity [8]: inactive; Activity [9]: inactive; Activity (P2Y purinoceptor 2): inactive; Activity [10]: inactive; Activity [11]: inactive; Activity [12]: inactive
Cn1c(C(=O)O)c(CCC(=O)O)c2c(Cl)cc(Cl)cc21	> 30 µM		16%	
O=C(O)CCc1c(C(=O)O)[nH]c2cccc(-c3ccccc3)c12	> 100 µM			Activity [6]: 3%
O=C(O)CCc1c(C(=O)O)[nH]c2cc(F)cc(F)c12		72%		
N[C@@H](Cc1c[nH]c2ccccc12)C(=O)O [TRYPTOPHAN]			0%	IC50 [4]: > 30 µM; inhibition [5]: 1%
O=C(O)CCc1c(C(=O)O)[nH]c2cc(Cl)cc(Cl)c12				EC50 [13]: 1.11 µM; Activity [8]: inactive; Ratio EC50 [14]: 2 to 6; Activity [9]: inactive; Activity (P2Y purinoceptor 2): inactive; Ki [15]: 2.45 µM; Activity [10]: inactive; Ratio EC50 [16]: 2 to 6; EC50 [17]: 0.705 µM; Activity [11]: inactive; Activity [12]: inactive
O=C(O)CCc1c(C(=O)O)[nH]c2cc(-c3ccc(F)cc3)cc(Cl)c12	0.423 µM	92%		
O=C(O)CCc1c(C(=O)O)[nH]c2cc(Cl)c(Cl)cc12	> 30 µM		11%	
